According to PMC6850403 (Clinical Pharmacology in Drug Development, 2019):
Like-named read-outs stand apart in the source and are kept apart here.

How the values were obtained:
[1] = cited from earlier work
[2] = format: in vivo, human; conditions: for clearance: CL; for half-life: t½
Method in brief: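 Open-label, randomized 2-period, 2-sequence crossover in 12 healthy volunteers, fasted ≥10 h. Single 100 mg oral tablet with water to 240 mL, or 50 mg IV (1 mg/mL over 1.25 h). Plasma sampled 0–96 h and assayed by HPLC-MS/MS (LLOQ 3 ng/mL). Noncompartmental analysis used: CL/F = dose/AUC0‐∞. Log dose-normalized AUCs fitted by linear mixed-effect model; ratios exponentiated with 90% CI.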

[3] = Safety and tolerability evaluation in the absolute bioavailability study; format: in vivo, human
Method in brief: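 Healthy subjects in a randomized crossover each received a single 100 mg oral tablet and a single 50 mg IV infusion over 1.25 h, fasted. Recorded as AEs: adverse drug reactions, illnesses with onset during study, exacerbation of previous illness, clinically significant physical-examination changes and abnormal objective test findings. Vital signs, ECG and laboratory parameters were monitored.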

Human mass balance = format: in vivo; conditions: urine, po, 100 mg
[4] = Hepatic extraction estimate, well-stirred model; parameters: species or system human; conditions: hepatic blood flow of 87 L/h
[5] = once daily (QD), patients with advanced myeloid malignancies; cited from earlier work
[6] = cited from earlier work; remark: listed apart in the source
[7] = test system: cytochrome P450 (CYP) 3A4/5; conditions: preclinical studies; cited from earlier work
[8] = single 100‐mg dose; cited from earlier work
[9] = weakly basic drug; cited from earlier work
human blood = conditions: parenteral formulation, in vitro; cited from earlier work
[10] = parenteral formulation, rabbit; cited from earlier work
[11] = cited from earlier work; remark: listed apart in the source
[12] = in vitro data and data from the ADME study; cited from earlier work
[13] = 100 mg oral tablet, single dose, fasted
[14] = human, plasma, iv, 50 mg, arithmetic mean ± SD, 50 mg IV, single dose, fasted
[15] = human, plasma, iv, 50 mg, geometric mean (geometric CV, %), 50 mg IV, single dose, fasted
[16] = human, plasma, po, 100 mg, arithmetic mean ± SD, 100 mg oral tablet, single dose, fasted

In the case of [^14C]glasdegib, the “Mean recovery of radioactivity in urine (as parent and metabolites)” value ([1]; single oral dose of 100‐mg/100‐µCi, 6 healthy volunteers) is given as 49%.

In the case of `CN1CC[C@@H](NC(=O)Nc2ccc(C#N)cc2)C[C@@H]1c1nc2ccccc2[nH]1` [Glasdegib], the “AUC0‐last(dn), dose normalized geometric mean from the statistical model” value ([2]; 50 mg IV) is reported as 96.98 ng·h/mL/mg, the “AUC0‐∞(dn), dose normalized geometric mean from the statistical model” value ([2]; 50 mg IV) is reported as 98.90 ng·h/mL/mg and the “Intersubject variability in CL, %CV of the geometric mean” value ([2]; 50 mg IV) is reported as 38%. The “t½, arithmetic mean ± SD” value ([2]; 50 mg IV, single dose, fasted) was 13.78 ± 2.97 h, the “AUC0‐last(dn), dose normalized geometric mean from the statistical model” value ([2]; 100 mg oral tablet) was 74.88 ng·h/mL/mg and the “AUC0‐∞(dn), dose normalized geometric mean from the statistical model” value ([2]; 100 mg oral tablet) was 76.28 ng·h/mL/mg. The “Intersubject variability in CL/F, %CV of the geometric mean” value ([2]; 100 mg oral tablet) was 38%, the “CL/F, arithmetic mean ± SD” value [2, 13] was 13.87 ± 4.51 L/h and the “CL/F, geometric mean (geometric CV, %)” value [2, 13] was 13.10 (38) L/h. For the same compound, the “t½, arithmetic mean ± SD” value [2, 13] was 14.26 ± 2.45 h, the “CL/F, arithmetic mean ± SD” value ([2]; 100 mg oral tablet, single dose, fasted, listed as glasdegib) was 13.87 L/h and the Tmax ([2]; human, plasma, iv, 50 mg) was 1.27 h. For the same compound, the AUC ([2]; human, plasma, iv, 50 mg, AUC0‐last, arithmetic mean ± SD, 50 mg IV, single dose, fasted) was 5120 ± 2160 ng·h/mL, the AUC ([2]; human, plasma, iv, 50 mg, AUC0‐last, geometric mean (geometric CV, %), 50 mg IV, single dose, fasted) was 4780 ng·h/mL and the AUC ([2]; human, plasma, iv, 50 mg, AUC0‐∞, arithmetic mean ± SD, 50 mg IV, single dose, fasted) was 5220 ± 2210 ng·h/mL. For the same compound, the AUC ([2]; human, plasma, iv, 50 mg, AUC0‐∞, geometric mean (geometric CV, %), 50 mg IV, single dose, fasted) was 4880 ng·h/mL, the clearance [2, 14] was 181 mL/min and the clearance [2, 15] was 171 mL/min. The Cmax [2, 14] was 687 ± 197 ng/mL, the Cmax [2, 15] was 665 ng/mL and the half-life [2, 14] was 13.8 h. The bioavailability ([2]; human, plasma, oral, Absolute oral bioavailability, arithmetic mean ± SD, arithmetic mean ratios, without logarithmic transformation, of AUC0‐∞(dn) oral to IV) was 78.5 ± 12.8%, the Tmax ([2]; human, plasma, po, 100 mg) was 1.52 h and the AUC ([2]; human, plasma, po, 100 mg, AUC0‐last, arithmetic mean ± SD, 100 mg oral tablet, single dose, fasted) was 7990 ± 3310 ng·h/mL. The AUC ([2]; human, plasma, po, 100 mg, AUC0‐last, geometric mean (geometric CV, %), 100 mg oral tablet, single dose, fasted) was 7490 ng·h/mL, the AUC ([2]; human, plasma, po, 100 mg, AUC0‐∞, arithmetic mean ± SD, 100 mg oral tablet, single dose, fasted) was 8160 ± 3440 ng·h/mL and the AUC ([2]; human, plasma, po, 100 mg, AUC0‐∞, geometric mean (geometric CV, %), 100 mg oral tablet, single dose, fasted) was 7630 ng·h/mL. The Cmax [2, 16] was 684 ± 155 ng/mL, the Cmax ([2]; human, plasma, po, 100 mg, geometric mean (geometric CV, %), 100 mg oral tablet, single dose, fasted) was 668 ng/mL and the half-life [2, 16] was 14.3 h. For the same compound, the AEs reported ([3]; following 50 mg IV administration) was “No AEs were reported”, the “Number of AEs reported” value ([3]; following 100 mg oral tablet, 1 mild and 1 moderate, in 2 subjects) was 2 and the Tolerability ([3]; single 100‐mg oral and 50‐mg IV doses, healthy subjects) was “generally safe and well tolerated”. For the same compound, the “Peak ALT elevation, subject with moderate AE” value ([3]; treatment period 1 day 10, after oral 100 mg) was 3 × upper limit of normal, the dose excreted (Human mass balance) was ≥ 49% and the Hepatic extraction [4] was < 0.3. The “Maximum tolerated dose as a single agent” value [5] was 400 mg, the Maximum tolerated dose ([6]; QD, patients with advanced solid tumor) was 320 mg and the Tolerability ([6]; single dose of 320 mg, patients with advanced tumors) was “well tolerated”. For the same compound, the Metabolizing enzyme [7] was “primarily metabolized by cytochrome P450 (CYP) 3A4/5”, the “Effect of proton‐pump inhibitors on glasdegib PK” value [8] was “do not have a clinically relevant effect” and the “Solubility, pH dependence” value [9] was “decreasing solubility as pH increases”. The “Hemolysis in human blood” value (human blood) was “did not suggest that glasdegib was the cause of hemolysis in human blood”, the “Local vascular tissue irritation” value [10] was “did not suggest that glasdegib was the cause of hemolysis in human blood and/or local vascular tissue irritation” and the “Administered parent dose recovered in the feces” value [1] was 19.5%. The “Contribution of the glucuronidation pathway via UGT1A9 to elimination” value [1] was “only minor”, the “Major route of elimination” value [1] was “primarily through CYP3A4 oxidation” and the “Mean plasma renal clearance” value [1] was 1.97 L/h. For the same compound, the “Impact of disintegration and dissolution on absorption kinetics” value ([11]; oral solution compared to instant‐release tablet) was “do not appear to impact the absorption kinetics”, the “Geometric mean Cmax” value ([11]; single 100‐mg oral dose, 100‐mg maleate immediate release tablet, healthy subjects) was 775.3 ng/mL and the “Plasma to whole blood partitioning” value [12] was < 1.
